Laboratory results published in ChEMBL document CHEMBL1144304, “Benzimidazole derivatives as novel nonpeptide luteinizing hormone-releasing hormone (LHRH) antagonists. Part 1: Benzimidazole-5-sulfonamides” (Bioorg Med Chem Lett, 2005).
pIC50: −log10 of the molar value.

Tests used:
[1] = biological target: T1, Gonadotropin-releasing hormone receptor (Homo sapiens, UniProt P30968); assay: Inhibitory concentration towards human leutinizing releasing hormone receptor
T1 sequence (P30968 whole entry): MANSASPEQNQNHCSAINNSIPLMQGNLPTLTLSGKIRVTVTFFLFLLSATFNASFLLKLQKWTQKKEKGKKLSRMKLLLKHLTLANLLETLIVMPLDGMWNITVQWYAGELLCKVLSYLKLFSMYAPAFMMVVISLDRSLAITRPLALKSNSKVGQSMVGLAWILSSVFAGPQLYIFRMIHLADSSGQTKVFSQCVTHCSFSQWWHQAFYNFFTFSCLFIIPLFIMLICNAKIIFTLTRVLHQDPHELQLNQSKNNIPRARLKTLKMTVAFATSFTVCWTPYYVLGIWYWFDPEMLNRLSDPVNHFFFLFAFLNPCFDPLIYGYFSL
Procedure, shortened: (§1)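 CHO cells transfected with human or rat LHRH receptor cDNA, loaded with Fluo-3 AM and preincubated 20 min at 25 °C with varying compound concentrations. Stimulated with LHRH (10 nM for human-receptor cells, 1 nM for rat-receptor cells). Intracellular calcium fluorescence read; inhibition from integral ratio (actual/initial fluorescence). IC50 is the mean of at least two experiments, each in triplicate.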

[2] = biological target: T2, Gonadotropin-releasing hormone receptor (Rattus norvegicus, UniProt P30969); assay: Inhibitory concentration towards rat leutinizing releasing hormone receptor; procedure, shortened: as §1
T2 sequence (P30969 whole entry): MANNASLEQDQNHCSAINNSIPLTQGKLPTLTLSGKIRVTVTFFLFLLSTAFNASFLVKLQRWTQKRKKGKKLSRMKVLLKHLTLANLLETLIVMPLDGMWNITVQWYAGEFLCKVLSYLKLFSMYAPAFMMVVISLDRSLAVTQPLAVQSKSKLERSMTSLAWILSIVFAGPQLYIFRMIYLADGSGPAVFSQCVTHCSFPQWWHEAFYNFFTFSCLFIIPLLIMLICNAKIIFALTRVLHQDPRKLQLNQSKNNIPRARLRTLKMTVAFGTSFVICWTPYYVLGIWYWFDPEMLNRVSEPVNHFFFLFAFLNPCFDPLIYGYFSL

Structure (SMILES)	pIC50 [1]	pIC50 [2]
O=S(=O)(NCc1ccc(F)cc1)c1ccc2c(c1)nc(SCCO)n2Cc1ccccc1	6.57	6.22
CSc1nc2cc(S(=O)(=O)NCc3ccc(F)cc3)ccc2n1Cc1ccccc1	6.66	6.68
CCOc1nc2cc(S(=O)(=O)NCc3ccc(F)cc3)ccc2n1Cc1cccc(Cl)c1	6.06	5.72
O=S(=O)(NCc1ccc(F)cc1)c1ccc2c(c1)nc(SCCN1CCOCC1)n2Cc1ccccc1	6.80	6.77
O=S(=O)(NCc1ccc(F)cc1)c1ccc2c(c1)nc(SCc1ccccn1)n2Cc1ccccc1	6.09	6.02
O=S(=O)(NCc1ccc(F)cc1)c1ccc2c(c1)nc(NCCN1CCOCC1)n2Cc1ccccc1	< 5.00	< 5.00
O=S(=O)(NCc1ccc(F)cc1)c1ccc2c(c1)nc(SCCc1cccnc1)n2Cc1ccccc1	6.92	6.85
CCSc1nc2cc(S(=O)(=O)NCc3ccc([N+](=O)[O-])cc3)ccc2n1Cc1ccccc1	5.96	5.92
CCSc1nc2cc(S(=O)(=O)NCCN3CCOCC3)ccc2n1Cc1ccccc1	< 5.00	< 5.00
CCSc1nc2cc(S(=O)(=O)NCc3ccc(F)cc3)ccc2n1Cc1ccccc1	6.60	6.70
O=S(=O)(NCc1ccc(F)cc1)c1ccc2c(c1)nc(SCCc1ccccn1)n2Cc1ccccc1	6.64	6.55
CCOC(=O)CSc1nc2cc(S(=O)(=O)NCc3ccc(F)cc3)ccc2n1Cc1ccccc1	6.31	6.09
CCOc1nc2cc(S(=O)(=O)NCc3ccc(F)cc3)ccc2n1Cc1ccccc1	6.52	6.33
CCSc1nc2cc(S(=O)(=O)NCc3ccc(Cl)cc3)ccc2n1Cc1ccccc1	6.55	6.48
CCOc1nc2cc(S(=O)(=O)NCc3ccc(F)cc3)ccc2n1Cc1ccsc1	5.85	5.70
O=S(=O)(NCc1ccc(F)cc1)c1ccc2c(c1)nc(SCc1ccncc1)n2Cc1ccccc1	6.49	6.62
O=S(=O)(NCc1ccc(F)cc1)c1ccc2c(c1)nc(SCCNCc1ccccc1)n2Cc1ccccc1	6.17	6.28
CCSc1nc2cc(S(=O)(=O)NCc3cccc(OC)c3)ccc2n1Cc1ccccc1	5.32	5.40
CCSc1nc2cc(S(=O)(=O)NCc3ccc(F)cc3)ccc2n1CCc1ccccc1	< 5.00	< 5.00
O=S(=O)(NCc1ccc(F)cc1)c1ccc2c(c1)nc(OCCN1CCOCC1)n2Cc1ccccc1	5.24	5.49
CCSc1nc2cc(S(=O)(=O)NCc3ccc(OC)cc3)ccc2n1Cc1ccccc1	5.96	6.03
CCOc1nc2cc(S(=O)(=O)NCc3ccc(F)cc3)ccc2n1CCN1CCOCC1	5.68	5.14
